The source made the active and inactive calls.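 Rule for the calls, unless noted: active = GFP response above 150% of the DMSO level; inconclusive = fewer than 70 events counted for a yeast strain; inactive = the rest.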
Key:
[1] = RPL19A-GFP modulators, yeast TOR pathway, confirmation, cell-based, S. cerevisiae, flow cytometry, cherry picks, mother/daughter gates (AID 2270;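 active = GFP response below 50% of the DMSO control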); conditions: S. cerevisiae RPL19A-GFP strain, 3 h, at 10 µM, stronger effect = lower value, 100 = same GFP as DMSO wells
[2] = LAP4-GFP expression modulators in yeast, confirmation, cell-based, cherry picks, flow cytometry, mother/daughter gates (AID 2271;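 active = GFP response above 150% of the DMSO control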;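 note: ratio of sample to DMSO plate mean so 100% equals DMSO level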); conditions: S. cerevisiae LAP4-GFP strain, 3 h, at 10 µM, stronger effect = higher value, 100 means same as DMSO control
How it was run: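 Test system: GFP-fusion yeast strain. Medium: synthetic complete (SC) yeast growth medium. Timing: 3 h treatment at 30 °C with rotation. Measured by: GFP by flow cytometry. Control set: positive rapamycin (400 ng/mL), negative DMSO.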

[3] = modulators of MEP2-GFP levels in yeast, confirmation, S. cerevisiae, flow cytometry GFP, cherry picks (AID 2272;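 active = GFP response above 150% of the DMSO control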;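 note: ratio of well signal to plate DMSO mean so 100% equals DMSO level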); conditions: S. cerevisiae MEP2-GFP strain, 3 h, at 10 µM, stronger effect = higher value
[4] = AGP1-GFP expression modulators, hit retest, confirmation, cell-based, flow cytometry, S. cerevisiae, cherry picks (AID 2273);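 note: median GFP channel fluorescence over the whole cell population gate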; conditions: S. cerevisiae AGP1-GFP strain, 3 h, at 10 µM
[5] = modulators of CIT2-GFP expression in yeast, confirmation, S. cerevisiae, GFP fusion, cherry picks, mother/daughter gates (AID 2274); conditions: S. cerevisiae CIT2-GFP strain, flow cytometry, 3 h, at 10 µM, stronger effect = higher value
[6] = measured here: daughter cell gate
[7] = measured here: mother cell gate
[8] = measured here: daughter cell gate response
[9] = measured here: mother cell gate response

SMILES	GFP response vs DMSO [1]	GFP response vs DMSO [1, 6] [%]	GFP response vs DMSO [1, 7] [%]	GFP response relative to DMSO [2]	GFP response relative to DMSO [2, 8] [%]	GFP response relative to DMSO [2, 9] [%]	GFP response vs DMSO [3]	GFP response, % of DMSO [4]	GFP response, % of DMSO [5]	GFP response, % of DMSO [5, 6] [%]	GFP response, % of DMSO [5, 7] [%]
Cc1nc(SC2CC(=O)N(c3ccccc3)C2=O)nc2c1CCCC2 (stereo unspecified)	95.4% (inactive)	95.9	95.8	97.9% (inactive)	97.6	97.2	96.2% (inactive)	93.1% (inactive)	101% (inactive)	101	99.7
COC(=O)c1ccc(C(=O)NC(=S)Nc2ccc3nc(SC)sc3c2)cc1	97.8% (inactive)	97.6	98.3	90% (inactive)	90.4	91	101% (inactive)	102% (inactive)	103% (inactive)	93.7	105
OCC[n+]1ccc(/C=C/c2c[nH]c3ccccc23)cc1	108% (inactive)	106	108	140% (inactive)	143	141	164% (inactive)	104% (inactive)	141% (inactive)	142	143
O=C(CNC(=O)c1ccncc1)N/N=C/c1cccc([N+](=O)[O-])c1	99.2% (inactive)	98.6	99.4	97.9% (inactive)	97.6	98.3	105% (inactive)	94.7% (inactive)	99.7% (inactive)	101	99.7
CN1CCN(/N=C/c2c3ccccc3c(Cl)c3ccccc23)CC1	94.9% (inactive)	95	94	105% (inactive)	101	101	105% (inactive)	99.8% (inactive)	101% (inactive)	102	95.7
Cn1cnc([N+](=O)[O-])c1S(=O)(=O)c1cccc(Cl)c1	103% (inactive)	99.9	100	107% (inactive)	104	108	103% (inactive)	113% (inactive)	118% (inactive)	119	113
N/C(Cc1ccc(Cl)cc1)=N\OC(=O)c1cccc2ccccc12	96.2% (inactive)	82.1	82.6	199% (active)	127	188	126% (inactive)	88.1% (inactive)	139% (inactive)	97.4	127
CCOC(=O)CNc1c(-c2ccc(O)cc2)nc2ccc(Cl)cn12	101% (inactive)	99.8	101	96.5% (inactive)	95	97.5	102% (inactive)	95.4% (inactive)	96.4% (inactive)	96.4	95.6
Clc1ccc(-n2nnnc2Sc2ncnc3sccc23)cc1	100% (inactive)	98.4	98.8	131% (inactive)	123	130	131% (inactive)	115% (inactive)	106% (inactive)	105	105
COC(=O)Nc1ccc2c(c1)N(C(=O)CCN1CCN3CCCC3C1)c1ccccc1CC2 (stereo unspecified)	102% (inactive)	101	102	96.2% (inactive)	97.2	99.3	104% (inactive)	106% (inactive)	104% (inactive)	99.7	105
CCOc1cc(C)c(S(=O)(=O)N2CCCC2)cc1C	90% (inactive)	83.8	91.1	137% (inactive)	128	145	92.6% (inactive)	94.5% (inactive)	78.5% (inactive)	72.1	80.9
Cc1c(C)c2ccc(OCC(=O)NCCCn3ccnc3)cc2oc1=O	97.8% (inactive)	97.4	98.5	96.7% (inactive)	96	96.1	105% (inactive)	97.6% (inactive)	101% (inactive)	101	101
COCC(=O)Nc1cc([N+](=O)[O-])ccc1C	99.5% (inactive)	101	99.8	101% (inactive)	99.3	99.5	102% (inactive)	98.4% (inactive)	99.3% (inactive)	100	98
Cc1ccc(C(=O)Nc2nnc(CC(=O)N/N=C/c3ccc(O)c(O)c3)s2)cc1	97.8% (inactive)	99	95.9	94.1% (inactive)	92.9	95.4	103% (inactive)	104% (inactive)	103% (inactive)	103	104
COc1cc(C(O)P(=O)(OCC(C)C)OCC(C)C)cc(OC)c1OC (stereo unspecified)	99.5% (inactive)	99.8	99.7	100% (inactive)	102	98.5	104% (inactive)	100% (inactive)	101% (inactive)	100	99.1
Cc1ccc(S(=O)(=O)N2C3C=CC(C3)C2C(=O)O)cc1 (stereo unspecified)	96% (inactive)	97.6	95.2	95.3% (inactive)	96	94.4	106% (inactive)	98.4% (inactive)	97.2% (inactive)	97.6	98.2

SMILES	GFP response vs DMSO [1]	GFP response vs DMSO [1, 6] [%]	GFP response vs DMSO [1, 7] [%]	GFP response relative to DMSO [2]	GFP response relative to DMSO [2, 8] [%]	GFP response relative to DMSO [2, 9] [%]	GFP response vs DMSO [3]	GFP response, % of DMSO [4]	GFP response, % of DMSO [5]	GFP response, % of DMSO [5, 6] [%]	GFP response, % of DMSO [5, 7] [%]
Cc1cc(Cl)ccc1N=c1ssnc1Cl	92.2% (inactive)	94.2	86.5	133% (inactive)	114	145	109% (inactive)	97.3% (inactive)	102% (inactive)	103	101
Cc1cccc(CSc2cccc3cccnc23)c1	92.3% (inactive)	91.3	92.1	130% (inactive)	125	132	97.2% (inactive)	89.1% (inactive)	88.9% (inactive)	90.5	85.9
O=C(OCCCOC(=O)c1ccc(Br)o1)c1ccc(Br)o1	98.2% (inactive)	95.3	98	108% (inactive)	108	109	103% (inactive)	102% (inactive)	97.2% (inactive)	97.6	97.1
O=C1Nc2ccccc2/C1=C\C(=O)c1ccccc1	99% (inactive)	96.4	91.9	228% (active)	180	236	128% (inactive)	103% (inactive)	109% (inactive)	110	104
CC(=O)Oc1ccc(/C=c2\sc3ncnn3c2=O)cc1	100% (inactive)	102	97.8	123% (inactive)	122	125	101% (inactive)	98.8% (inactive)	100% (inactive)	103	96
CC(C)(C)c1ccc(C(=O)N/N=C/c2cccc(Cl)c2)cc1	96% (inactive)	96.4	95.4	100% (inactive)	101	102	99.3% (inactive)	97% (inactive)	91.7% (inactive)	92.3	92.6
COc1cc(NC(=O)C(C)C)ccc1NC(=O)c1cc2ccccc2o1	102% (inactive)	99.8	103	92.6% (inactive)	92.5	94.2	102% (inactive)	97.8% (inactive)	103% (inactive)	101	104
CCCCNC(=O)c1ccc2c(SCC(=O)O)c3c(nc2c1)CCCC3	98.7% (inactive)	96.7	99	101% (inactive)	104	97.5	99.5% (inactive)	98% (inactive)	97.8% (inactive)	98.3	98
Cc1cccn2c(N)c(-c3ccccc3)nc12	97.4% (inactive)	97.3	97.1	95.3% (inactive)	96.5	90.6	106% (inactive)	102% (inactive)	104% (inactive)	102	96.8
COc1ccc(N2C(=O)CC(Sc3nccc(C)n3)C2=O)cc1 (stereo unspecified)	97.2% (inactive)	98	96.5	98.8% (inactive)	101	98.5	104% (inactive)	107% (inactive)	99.3% (inactive)	96.4	100
CCOc1ccc(CNC(=O)CCC(=O)N2Cc3cccc(OC)c3Oc3ncccc32)cc1	98.2% (inactive)	98.6	99.8	97.9% (inactive)	99.2	96.1	100% (inactive)	96.6% (inactive)	101% (inactive)	101	99.7
Cc1cc(C)c(S(C)(=O)=O)c(S(=O)(=O)c2ccc(Cl)cc2)n1	100% (inactive)	100	100	99.2% (inactive)	97.6	99.3	98.3% (inactive)	100% (inactive)	103% (inactive)	103	101
Cc1ccc2[nH]cc(/C=C/c3cc[n+](C)cc3)c2c1	106% (inactive)	106	105	153% (active)	156	154	170% (inactive)	116% (inactive)	147% (inactive)	156	140
S=C(Nc1ccc(Cl)cc1)Nc1ccc2cn[nH]c2c1	93.9% (inactive)	96.3	93.3	106% (inactive)	108	105	101% (inactive)	104% (inactive)	103% (inactive)	100	104
O=C(NNC(=O)C1CCCCC1)C(=O)NC1CCCCC1	99.1% (inactive)	99.8	99.3	98.8% (inactive)	97.9	97.5	112% (inactive)	104% (inactive)	104% (inactive)	102	104
